The source of these data is ChEMBL document CHEMBL1127590 (J Med Chem, 1994).

Data set [1] in a line: In vitro inhibitory activity against human adrenal 3-beta hydroxy-delta 5-teroid isomerase. The method, boiled down:
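Microsomes were prepared from human adrenal tissue by homogenization and differential centrifugation. Inhibitor in 50% DMSO was preincubated 10 min at 37 °C in 100 mM potassium phosphate pH 7.5 with 1 mM NAD+. The reaction was started with 100 nM [3H]DHEA and quenched in ethanol after 15 min. DHEA-to-androstenedione conversion was measured by radio-HPLC.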

In data set [2] the test system is Rattus norvegicus. As to the kind of experiment: In vivo inhibition of T stimulated prostate growth in rats was reported after oral administration at a dose 10 mg/kg/day. It counts as functional, Prostate gland. In short, it runs like this:
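Rats were castrated, and 7 days later dosed orally once daily for 7 days at 10 mg/kg/day in 1 part cremophor:2 parts saline:0.5% Tween 80 (8 rats/group). Testosterone (40 μg/kg sc in corn oil) was given 4 h after each dose. Ventral prostates were weighed on day 8. Weight reduction was expressed as a percent of the finasteride reduction versus T-treated vehicle controls.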

Data set [3] addresses T1, 3-oxo-5-alpha-steroid 4-dehydrogenase 2 (Homo sapiens, UniProt P31213).
T1 sequence (P31213 whole entry): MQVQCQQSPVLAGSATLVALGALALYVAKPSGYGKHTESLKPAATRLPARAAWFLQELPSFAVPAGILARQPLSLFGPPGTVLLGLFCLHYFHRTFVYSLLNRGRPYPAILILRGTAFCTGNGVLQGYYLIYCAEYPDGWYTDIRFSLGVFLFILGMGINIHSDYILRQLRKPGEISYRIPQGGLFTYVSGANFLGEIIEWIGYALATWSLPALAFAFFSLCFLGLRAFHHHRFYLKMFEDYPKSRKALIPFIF
As to the kind of experiment: In vitro inhibitory activity against human type 2 5-alpha reductase.

The target in data set [4] is T2, 3-oxo-5-alpha-steroid 4-dehydrogenase 1 (Homo sapiens, UniProt P18405).
T2 sequence (P18405 whole entry): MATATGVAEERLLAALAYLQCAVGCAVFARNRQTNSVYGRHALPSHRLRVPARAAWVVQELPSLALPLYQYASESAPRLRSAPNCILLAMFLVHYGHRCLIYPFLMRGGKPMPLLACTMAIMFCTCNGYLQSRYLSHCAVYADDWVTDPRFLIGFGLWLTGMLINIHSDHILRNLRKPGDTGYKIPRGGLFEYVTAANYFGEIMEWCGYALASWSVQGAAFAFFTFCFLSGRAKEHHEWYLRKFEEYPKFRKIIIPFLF
As to the kind of experiment: In vitro inhibitory activity against human type 1 5-alpha reductase. In short, it runs like this:
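Used microsomes from baculovirus-infected SF-9 cells expressing recombinant human type 1 5AR, at final enzyme 0.05–5 nM. Buffer at pH 7 and 37 °C contained an NADPH-regenerating system. Inhibitor was preincubated 10 min before adding 100 nM [3H]testosterone.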

Data set [5] in a line: Bioavailability in dog (male Beagle) i.v. administration. It counts as ADME, organism-based, Canis lupus familiaris. Particulars: in vivo, po, in the assay text read “oral administration” for “[…]”. The method, boiled down:
(§1)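 Male beagles received iv doses of 5 or 10 mg/kg from 5 mg/mL solutions in aqueous 40% (w/v) Molecusol, and some also received oral doses. Heparinized blood was sampled from 0 min to 24 h and assayed by HPLC (UV 304 nm, or thermospray MS). AUC∞ was calculated by the trapezoidal rule.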

A short description of data set [6]: Half-life after intravenous administration of 5 mg/kg/day dose in male beagles. Also noted: route intravenous. The format is ADME, organism-based, Canis lupus familiaris. To be noted: beagle, dog, in vivo. The method, boiled down: as §1
Data set [7] relates to Rattus norvegicus. As to the kind of experiment: In vivo inhibition of T stimulated prostate growth in rats was reported after oral administration at a dose 10 mg/kg/day.
Data set [8] is described as follows: Half-life after intravenous administration of 10 mg/kg/day dose in male beagles. It counts as ADME, organism-based, Canis lupus familiaris. Particulars: beagle, dog, in vivo. Also noted: route intravenous. The method, boiled down:
as §1

`C[C@]12C=CC(=O)C=C1NCC1C2CC[C@@]2(C)C1CC[C@@H]2C(=O)NC(c1ccccc1)c1ccccc1` (some centres not stated): the Ki turned out to be 990 nM in data set [1] and 48 nM in data set [4]. In data set [2], this molecule registered a Reduction of 0%. In data set [3], this molecule yielded an IC50 of less than 0.1 nM.
For `CN1CC2C(CC[C@@]3(C)C2CC[C@@H]3C(=O)NC(c2ccccc2)c2ccccc2)[C@@]2(C)CCC(=O)C=C12` (some centres not stated) the same measures were 11 nM, 6.4 nM, 13% and 0.2 nM.
For `CCN(CC)C(=O)[C@H]1CCC2C3CN(C)C4=CC(=O)CC[C@]4(C)C3CC[C@@]21C` (some centres not stated) the same measures were 3.6 nM, 180 nM, 52% and 2.3 nM.
As for `CC1=C2NCC3C(CC[C@@]4(C)C3CC[C@@H]4C(=O)NC(C)(C)C)[C@@]2(C)CCC1=O` (some centres not stated), the results for the Ki in data set [1] and in data set [4] were 9.2 nM and 12 nM, respectively. The molecule also had a Reduction in data set [2] of 0%. Further, the IC50 in data set [3] came to 1.4 nM.
Regarding `C[C@]12CCC(=O)C=C1NCC1C2CC[C@@]2(C)C1CC[C@@H]2C(=O)NC(c1ccccc1)c1ccccc1` (some centres not stated), the Ki in data set [1] is 150 nM. Also, the bioavailability in data set [5] came to 79%. The half-life in data set [6] is 288 min. This molecule also showed an IC50 in data set [3] of less than 0.1 nM. This molecule came in with a Reduction in data set [7] of 95%.
As to `CN1CC2C(CC[C@@]3(C)C2CC[C@@H]3C(=O)NC23CC4CC(CC(C4)C2)C3)[C@@]2(C)CCC(=O)C=C12` (some centres not stated), the Ki in data set [1] was determined as 2.7 nM; in data set [4] it was 8.5 nM. Moreover, the Reduction in data set [2] was determined as 12%. Besides, the IC50 in data set [3] is less than 0.1 nM.
On to `CC(C)(C)NC(=O)[C@H]1CC[C@H]2[C@@H]3CC[C@H]4NC(=O)C=C[C@]4(C)[C@H]3CC[C@]12C` [FINASTERIDE], for which the Ki in data set [1] was determined as 11000 nM. The bioavailability in data set [5] amounted to 69%. The half-life in data set [8] is 252 min. Also, the Reduction in data set [2] is listed as 100%.
Turning to `C[C@]12CCC(=O)C=C1NCC1C2CC[C@@]2(C)C1CC[C@@H]2C(=O)NC(c1ccc(Cl)cc1)c1ccc(Cl)cc1` (some centres not stated), in data set [1], the Ki amounted to 510 nM. In addition, the half-life in data set [6] was 720 min. This molecule returned a Reduction in data set [7] of 74%.
For `C[C@]12CCC(=O)C=C1NCC1C2CC[C@@]2(C)C1CC[C@@H]2C(=O)NC12CC3CC(CC(C3)C1)C2` (some centres not stated), the Ki worked out at 78 nM in data set [1] and 11 nM in data set [4]. Further, the half-life in data set [8] is 108 min. Also, the Reduction in data set [2] is on record as 38%.
`CC1=C2NCC3C(CC[C@@]4(C)C3CC[C@@H]4C(=O)NC(c3ccccc3)c3ccccc3)[C@@]2(C)CCC1=O` (some centres not stated): the Ki was found to be 18 nM in data set [1] and 3.6 nM in data set [4]. The same molecule had a Reduction in data set [2] of 38%. The molecule also yielded an IC50 in data set [3] of less than 0.1 nM.
On to `CN1CC2C(CC[C@@]3(C)C2CC[C@@H]3C(=O)NC(C)(C)C)[C@@]2(C)CCC(=O)C=C12` (some centres not stated), for which the values for the Ki in data set [1] and in data set [4] were 6.6 nM and 87 nM, respectively. This molecule gave a bioavailability in data set [5] of 80%. In data set [8], this molecule showed a half-life of 84 min. The Reduction in data set [2] is on record as 54%.
Turning to `C[C@]12CCC(=O)C=C1NCC1C2CC[C@@]2(C)C1CC[C@@H]2C(=O)c1cccc2ccccc12` (some centres not stated), the Ki in data set [1] came out at 7.8 nM; in data set [4], 15 nM. Also, the IC50 in data set [3] was less than 0.1 nM.
With `CCN(CC)C(=O)[C@H]1CCC2C3CCNC4=CC(=O)CC[C@]4(C)C3CC[C@@]21C` (some centres not stated), the inhibition constant (Ki) in data set [1] turned out to be 1500 nM; in data set [4] it was 1000 nM. In data set [3], this molecule came in with an IC50 of 3.8 nM.
In the same order, the values of `CC1=C2N(C)CC3C(CC[C@@]4(C)C3CC[C@@H]4C(=O)NC34CC5CC(CC(C5)C3)C4)[C@@]2(C)CCC1=O` (some centres not stated) are 18 nM, 6.2 nM and 0.4 nM.
For `C[C@]12CC[C@H]3[C@@H](CNC4=CC(=O)CC[C@@]43C)[C@@H]1CC[C@@H]2C(=O)OC1[C@H]2C[C@@H]3C[C@@H](C[C@H]1C3)C2` (some centres not stated) the same measures were 180 nM, 6.9 nM and less than 0.1 nM.
In the same order, the values of `CCN(CC)C(=O)[C@H]1CCC2C3CNC4=C(C)C(=O)C=C[C@]4(C)C3CC[C@@]21C` (some centres not stated) are 91 nM, 280 nM and 8.1 nM.
Turning to `C[C@]12C=CC(=O)C=C1NCC1C2CC[C@@]2(C)C1CC[C@@H]2C(=O)NC12CC3CC(CC(C3)C1)C2` (some centres not stated), the inhibition constant Ki in data set [1] turned out to be 1000 nM; in data set [4], 74 nM. Besides, in data set [2], the Reduction worked out at 14%. Also, the 50% inhibitory concentration (IC50) in data set [3] was less than 0.1 nM.
Turning to `CC(C)CC(=O)[C@H]1CCC2C3CN(C)C4=CC(=O)CC[C@]4(C)C3CC[C@@]21C` (some centres not stated), the Ki came to 1.1 nM in data set [1] and 3.1 nM in data set [4]. Moreover, the half-life in data set [6] is 132 min. Moreover, in data set [7], the Reduction was determined as 5%.
Take `C[C@]12CCC(=O)C=C1NCC1C2CC[C@@]2(C)C1CC[C@@H]2C(=O)NC(c1ccc(F)cc1)c1ccc(F)cc1` (some centres not stated): the affinity in data set [1] corresponds to a Ki of 320 nM. Moreover, the half-life in data set [6] was 312 min. In data set [7], this molecule gave a Reduction of 90%.
Turning to `CCN(CC)C(=O)[C@H]1CCC2C3CN(C(C)=O)C4=CC(=O)CC[C@]4(C)C3CC[C@@]21C` (some centres not stated), the Ki in data set [1] is 34000 nM; in data set [4] it was 40000 nM. Moreover, it took 3000 nM to reach half-maximal inhibition in data set [3] (IC50).
In the same order, the values of `CC(C)(C)NC(=O)[C@H]1CC[C@H]2[C@@H]3CC=C4C=C(C(=O)O)CC[C@]4(C)[C@H]3CC[C@]12C` [EPRISTERIDE] are 160 nM, 1600 nM and 0.18 nM.
Regarding `CC1=C2NCC3C(CC[C@@]4(C)C3CC[C@@H]4C(=O)NC34CC5CC(CC(C5)C3)C4)[C@@]2(C)CCC1=O` (some centres not stated), the Ki was 9 nM in data set [1] and 1.1 nM in data set [4]. For the same molecule, the Reduction in data set [2] worked out at 24%. For the same molecule, in data set [3], the IC50 is less than 0.1 nM.
As for `CCN(CC)C(=O)[C@H]1CC[C@H]2[C@@H]3CC[C@H]4N(C)C(=O)CC[C@]4(C)[C@H]3CC[C@]12C`, the Ki is 20 nM in data set [1] and 5 nM in data set [4]. The IC50 in data set [3] is 0.23 nM.
For `C[C@]12CCC(=O)C(Br)=C1NCC1C2CC[C@@]2(C)C1CC[C@@H]2C(=O)NC12CC3CC(CC(C3)C1)C2` (some centres not stated) the same measures were 13 nM, 4.5 nM and less than 0.1 nM.
Regarding `CN1CC2C(CC[C@@]3(C)C2CC[C@@H]3C(=O)NC(C)(C)C)[C@@]2(C)C=CC(=O)C=C12` (some centres not stated), the Ki in data set [1] turned out to be 62 nM; in data set [4], 1400 nM. Besides, in data set [3], the IC50 worked out at 6.7 nM.
On to `CCC1=C2NCC3C(CC[C@@]4(C)C3CC[C@@H]4C(=O)N(CC)CC)[C@@]2(C)CCC1=O` (some centres not stated), for which the Ki in data set [1] is 47 nM; in data set [4], 4100 nM. This molecule also had an IC50 in data set [3] of 180 nM.
For `CCN(CC)C(=O)[C@H]1CCC2C3CNC4=C(Br)C(=O)CC[C@]4(C)C3CC[C@@]21C` (some centres not stated) the same measures were 13 nM, 97 nM and 2.1 nM.
Take `C[C@]12CCC(=O)C=C1NCC1C2CC[C@@]2(C)C1CC[C@@H]2C(=O)CC1CCCCC1` (some centres not stated): the Ki came to 16 nM in data set [1] and 4 nM in data set [4]. The IC50 in data set [3] was less than 0.1 nM.
`CCN(CC)C(=O)[C@H]1CCC2C3CNC4=C(C)C(=O)CC[C@]4(C)C3CC[C@@]21C` (some centres not stated): the Ki in data set [1] is 18 nM; in data set [4], 40 nM. The same molecule showed a Reduction in data set [2] of 0%.
